# Experimental data of several laboratories.
# Protocols differ between the studies behind these lines.
# Target: RAC-beta serine/threonine-protein kinase (AKT2, Homo sapiens, UniProt P31751)
SMILES,test,conditions,measurement,result
COc1cc(Nc2ncc(F)c(Nc3ccc4c(n3)NC(=O)C(C)(C)O4)n2)cc(OC)c1OC,binding,10 µM,inhibition,0%
Nc1ncc(-c2nc(N3CCOCC3)nc(N3CCOCC3)n2)c(C(F)F)n1,"binding, competition with immobilised ligand",10 µM,remaining binding,100%
C#Cc1n[nH]c2c(-c3cn(C(C)c4ccccn4)c(=O)[nH]c3=O)cc(F)cc12 (centres unmarked),"enzyme activity, inhibitor",1 µM,inhibition,2%
Cn1cncc1[C@@](O)(COc1ccc(C#N)cc1-c1ccc(OC(F)(F)F)cc1)c1ccc(C#N)cc1,"cell-free assay, competition with immobilised ligand",1 µM,remaining binding,78%
COc1ncccc1-c1cnn2ccc(N3CCN(C(=O)OC(C)C)CC3)nc12,"binding, competition with immobilised ligand",1 µM,remaining binding,98%
Cc1nn(C)cc1-c1nc2c(N3CCN(Cc4ccc(Cl)cc4)CC3)c(Cl)cnc2[nH]1,"binding, competition with immobilised ligand",1 µM,remaining binding,100%
CC(C)(C)c1cc(C=C(C#N)C#N)cc(Br)c1O,"enzyme activity, inhibitor",0.5 µM,remaining activity,97.7%
Cn1cc(-c2cccc(N3CCc4c(sc5c4CC(C)(C)C5)C3=O)c2CO)cc(Nc2ccncn2)c1=O,"enzyme activity, inhibitor",1 µM,inhibition,2%
O=c1[nH]c2ccccc2n1C1CCN(Cc2ccc(-c3[nH]c4cc5ncnc5cc4nc3-c3ccccc3)cc2)CC1,cell-free assay,0.5 µM,remaining signal,96.8%
Cn1cc(-c2cc(F)cc(N3CCn4c(cc5c4CCCC5)C3=O)c2CO)cc(Nc2ccc(N3CCN(C4COC4)CC3)cn2)c1=O,"enzyme activity, inhibitor",0.1 µM,inhibition,9%
N#CC1(c2ccccn2)CCN(Cc2cc(C(=O)O)c(=O)n3ccccc23)CC1,"cell-free assay, competition with immobilised ligand",1 µM,remaining binding,73%
